# Measurements reported in ChEMBL document CHEMBL4229342, “Synthesis of novel proxyphylline derivatives with dual Anti-Candida albicans and anticancer activity” (Eur J Med Chem, 2018).
# Activity calls are given as the source filed them. The rule behind the calls is not given here.
# What was measured:
# CCRF-CEM = experiment: Antiproliferative activity against human CCRF-CEM cells assessed as cell viability at 200 uM after 72 hrs by MTT assay; format: functional; settings: read-out: Activity
# Summary of the method: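 MTT viability assay in CCRF-CEM and MCF-7 cells after 72 h exposure at 25, 50, 100 and 200 µM. Results are relative to control cells without inhibitor in 0.5% DMSO. Done in triplicate; values are means ± SD of three independent experiments.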
# Candida albicans [1] = experiment: Growth inhibition of Candida albicans ATCC 90028 at 0.5 ug/ml incubated for 4 hrs at 35 degC by broth microdilution method relative to control; format: functional; settings: ATCC 90028, 4 h, read-out: GI
# Candida albicans [2] = experiment: Growth inhibition of Candida albicans ATCC 90028 at 0.0625 ug/ml incubated for 18 hrs at 35 degC by broth microdilution method relative to control; format: functional; settings: ATCC 90028, 18 h, read-out: GI
# Candida albicans [3] = experiment: Inhibition of biofilm formation of Candida albicans ATCC 90028 at 20 uM […] by XTT assay; format: functional
# Candida albicans [4] = experiment: Disruption of cell wall in Candida albicans SC5314 assessed as decrease in chitin level after 18 hrs by calcofluor white staining-based flow cytometric analysis; format: functional, organism-based
# Candida albicans [5] = experiment: Antifungal activity against Candida albicans ATCC 90028 assessed as reduction in cell viability at 1022.5 to 0.06 uM after 48 hrs in presence of ergosterol by XTT assay; format: functional; settings: ATCC 90028, 48 h
# Candida albicans [6] = experiment: Antifungal activity against Candida albicans ATCC 90028 assessed as reduction in cell viability at 8 uM at after 48 hrs in presence of ergosterol by XTT assay; format: functional
# [7] = Toxicity in Galleria mellonella larvae infected with Candida albicans ATCC 90028 infected with 20 uM compound pre-treated cell suspensions assessed as survival incubated in dark for 144 hrs at 30 degC and measured every 24 hrs; format: organism-based; settings: in vivo
# Galleria mellonella [8] = experiment: Toxicity in Candida albicans ATCC 90028 infected Galleria mellonella larvae infected with 20 uM compound pre-treated cell suspensions assessed as improvement in larvae health index scores incubated in dark for 144 hrs at 30 degC and measured every 24 hrs; format: organism-based; settings: in vivo
# Candida albicans [9] = experiment: (§1) Antifungal activity against Candida albicans ATCC 90028 infected in Galleria mellonella larvae infected with 20 uM compound pre-treated cell suspensions assessed as reduction in fat body formation in dark for 144 hrs at 30 degC and measured every 24 hrs by hematoxylin and eosin staining-based light microscopic analysis; format: functional, organism-based
# Candida albicans [10] = experiment: Antibiofilm activity in Candida albicans ATCC 90028 assessed as late apoptotic morphological changes by measuring reddish-orange fluorescence at 20 uM after 18 hrs by acridine orange/ethidium bromide staining-based confocal laser scanning fluorescence microscopic analysis; format: functional, organism-based
# Candida albicans [11] = experiment: Induction of apoptosis in Candida albicans ATCC 90028 planktonic forms assessed as increase in DNA damage at 4 ug/ml by ethidium bromide staining based gel electrophoresis and confocal laser scanning microscopy; format: functional, organism-based
# Candida albicans [12] = experiment: Induction of apoptosis in Candida albicans ATCC 90028 planktonic forms assessed as effect on DNA content of necrotic cells at 4 to 16 ug/ml by ethidium bromide staining based gel electrophoresis and confocal laser scanning microscopy; format: functional, organism-based
# Candida albicans [13] = experiment: Inhibition of cell adhesion of Candida albicans ATCC 90028 to African green monkey Vero cells at 2 ug/ml relative to untreated control; format: functional; settings: ATCC 90028, Vero
# Candida albicans [14] = experiment: Ratio of MFC for fungicidal activity against Candida albicans ATCC 90028 assessed as reduction in cell viability in RPMI medium in presence of sorbitol to MFC for fungicidal activity against Candida albicans ATCC 90028 assessed as reduction in cell viability in RPMI medium in absence of sorbitol; format: functional
# [15] = In-vitro chitinolytic activity of the compound assessed as p-nitrophenyl release from N-acetyl-beta-D-glucosaminide at 20 uM by chitinolytic activity assay; format: functional
# Candida albicans [16] = experiment: Induction of apoptosis in Candida albicans ATCC 90028 protoplast assessed as viable cells at 248 uM after 48 hrs Annexin V-FITC/propidium iodide staining based flow cytometric analysis (reference value: 96.38 +/- 2.05%); format: functional
# Candida albicans [17] = experiment: Induction of apoptosis in Candida albicans ATCC 90028 protoplast assessed as late apoptotic cells at 248 uM after 48 hrs Annexin V-FITC/propidium iodide staining based flow cytometric analysis (reference value: 0.3 +/- 0.30%); format: functional
# Candida albicans [18] = experiment: Antifungal activity against Candida albicans ATCC 90028 infected in Galleria mellonella larvae infected with 31 uM compound pre-treated cell suspensions assessed as cocoon formation incubated in dark for 144 hrs at 30 degC and measured every 24 hrs (reference value: 65%); format: functional
# Galleria mellonella [19] = experiment: Toxicity in Candida albicans ATCC 90028 infected Galleria mellonella larvae infected with 31 uM compound pre-treated cell suspensions assessed as improvement in larvae health index scores incubated in dark for 144 hrs at 30 degC and measured every 24 hrs; format: organism-based; settings: in vivo
# Candida albicans [20] = experiment: as §1, with “31” for “20”; format: functional, organism-based
# Candida albicans [21] = experiment: as §1, with “31” for “20”, “fungal burden” for “fat body formation”; format: functional, organism-based
# Candida albicans [22] = experiment: Antibiofilm activity in Candida albicans ATCC 90028 assessed as increase in chitin distribution within biofilm cells at 248 uM after 18 hrs by calcofluor white staining-based confocal laser scanning microscopic analysis; format: functional, organism-based
# Candida albicans [23] = experiment: Antibiofilm activity in Candida albicans ATCC 90028 assessed as cell membrane lysis at 248 uM after 18 hrs by acridine orange/ethidium bromide staining-based confocal laser scanning fluorescence microscopic analysis; format: functional, organism-based
# Summary of the method: (§2)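 Unfixed biofilm cells were dual-stained in situ with acridine orange and ethidium bromide, each at 100 µg/mL. Confocal fluorescence and DIC imaging scored green AO nuclei, crescent-shaped chromatin, reddish-orange late apoptotic/necrotic cells and EB uptake, against untreated control biofilm. […]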
# Candida albicans [24] = experiment: Antibiofilm activity in Candida albicans ATCC 90028 assessed as early apoptotic morphological changes by measuring crescent-shaped nuclei at 248 uM after 18 hrs by acridine orange/ethidium bromide staining-based confocal laser scanning fluorescence microscopic analysis; format: functional; summary of the method: as §2
# Candida albicans [25] = experiment: Antibiofilm activity in Candida albicans ATCC 90028 assessed as late apoptotic morphological changes by measuring reddish-orange fluorescence at 248 uM after 18 hrs by acridine orange/ethidium bromide staining-based confocal laser scanning fluorescence microscopic analysis; format: functional, organism-based; summary of the method: as §2
# Candida albicans [26] = experiment: Effect on dilpoid nuclei level in Candida albicans ATCC 90028 planktonic forms at 128 ug/ml by ethidium bromide staining based gel electrophoresis and confocal laser scanning microscopy; format: functional, organism-based
# Candida albicans [27] = experiment: Induction of apoptosis in Candida albicans ATCC 90028 planktonic forms assessed as accumulation at subG1 phase at 1 to 128 ug/ml by ethidium bromide staining based gel electrophoresis and confocal laser scanning microscopy; format: functional, organism-based
# Candida albicans [28] = experiment: Induction of apoptosis in Candida albicans ATCC 90028 planktonic forms assessed as effect on DNA content of necrotic cells at 1 to 128 ug/ml by ethidium bromide staining based gel electrophoresis and confocal laser scanning microscopy; format: functional, organism-based
# Candida albicans [29] = experiment: Induction of chitinase release in Candida albicans ATCC 90028 assessed as p-nitrophenyl release from N-acetyl-beta-D-glucosaminide at 248 uM by chitinolytic activity assay; format: functional, organism-based
compound,measurement,setting,value
CC(Cn1cnc2c1c(=O)n(C)c(=O)n2C)OCc1cn(CCCn2nc3c(Br)c(Br)c(Br)c(Br)c3n2)nn1 (stereo unspecified),viability at 200 µM,CCRF-CEM,0%
same,inhibition of growth at 0.5 µg/mL,Candida albicans [1],99.1%
same,inhibition of growth at 0.0625 µg/mL,Candida albicans [2],99.2%
same,inhibition at 20 µM,Candida albicans [3],47%
same,Activity,Candida albicans [4],Dose-dependent effect
same,MIC,Candida albicans [5],8 µM
same,Activity,Candida albicans [6],68%
same,"survival at 24 h, 20 µM",[7],90 to 100%
same,Activity,Galleria mellonella [8],Toxic
same,Activity,Candida albicans [9],Active
same,Activity,Candida albicans [10],Active
same,Activity,Candida albicans [11],Active
same,Activity,Candida albicans [12],inactive
same,inhibition at 2 µg/mL,Candida albicans [13],89%
same,Ratio,Candida albicans [14],2
same,Activity,[15],0.01 to 0.03 µmol/min
CC(CN1c2ccccc2Sc2ccccc21)OC(=O)OC(C)Cn1cnc2c1c(=O)n(C)c(=O)n2C (stereo unspecified),viability at 200 µM,CCRF-CEM,0%
same,inhibition of growth at 0.5 µg/mL,Candida albicans [1],99.1%
same,inhibition of growth at 0.0625 µg/mL,Candida albicans [2],99.7%
same,Activity,Candida albicans [16],2.8%
same,Activity,Candida albicans [17],0.1%
same,MIC,Candida albicans [5],38 µM
same,Activity,Candida albicans [18],98%
same,"survival at 24 h, 20 µM",[7],90 to 100%
same,Activity,Galleria mellonella [19],Toxic
same,Activity,Candida albicans [20],Active
same,Activity,Candida albicans [21],Active
same,Activity,Candida albicans [22],Active
same,Activity,Candida albicans [23],Active
same,fold change (FC),Candida albicans [24],2
same,Activity,Candida albicans [25],Active
same,Activity,Candida albicans [26],inactive
same,Activity,Candida albicans [27],inactive
same,Activity,Candida albicans [28],inactive
same,inhibition at 2 µg/mL,Candida albicans [13],89%
same,Activity,Candida albicans [29],inactive
